# Laboratory results as given in PubChem BioAssay.
# The source made the active and inactive calls. Rule as the data show it, unless noted: active = inhibition above about 30%; inactive = the rest.
# Experiments:
# [1] = reducers of endogenous Her2 protein level, primary screen, SKBR3 breast tumor cells, AlphaScreen, ATP viability (AID 461;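 active = Her2 level under about 52% in both replicate screens, with viability over 70% of control, limit read from the data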;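 as to Her2 level: lower value means less Her2 protein in the cells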;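 as to viability: percent of carrier control wells set as 100% viability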); conditions: 18-24 h, measured here: SKBR3 viability, ATP luminescence, at 10 µM
# [2] = molecular target: Receptor tyrosine-protein kinase erbB-2 (Homo sapiens) (UniProt P04626); test: as above; conditions: 18-24 h, at 10 µM, stronger effect = lower value
# [3] = SK-BR-3 cell growth inhibitors, pilot screen, 24 h, human (AID 572;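 active = viability at or below 10% of carrier control in both of two separate runs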;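 also: compound exposure lasted between 18 and 24 h rather than exactly 24 h; 100% = carrier-treated control wells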); conditions: SK-BR-3 viability, CellTiter-Glo luminescence, at 10 µM, stronger effect = lower value
# [4] = HUVEC growth inhibition – cell-based, human, primary screen (AID 575;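 active = viability at or below 30% in both replicate assays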;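 also: 100% = median of untreated cell wells with 0.1% DMSO on each plate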); conditions: HUVEC proliferation, CellTiter-Glo luminescence, 72 h; at 10 µM; stronger effect = lower value
# Method in brief: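 Assay system: Primary human umbilical vein endothelial cells | Quantity: 1250 cells per well | Medium: Supplemented EBM, 2% fetal bovine serum | Detection: CellTiter-Glo luminescence measuring cellular ATP | Read-out: % viability vs DMSO wells | Plate: Collagen-coated 384-well format | Times: 72 h exposure, 37 °C, 5% CO2, 30 min RT equilibration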
# [5] = growth inhibitors of H69AR lung tumor, primary screen, human, duplicate replicates (AID 580;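 active = viability at or under a set limit in both replicates, limit being median viability minus 3 SD, cut at about 48% in these data, passing the limit was not always enough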;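 also: 100% = mean luminescence of untreated wells and 0% = no signal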); conditions: H69AR lung tumor cells viability, ATP luminescence, 72 h; at 10 µM; stronger effect = lower value
# [6] = reversal of MRP1-mediated doxorubicin resistance, pilot screen, H69AR cells, doxorubicin co-treatment (AID 601;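 active = viability loss from added drug above about 55%, and viability with drug at most 40%, in both replicates, limit read from the data, passing the limit was not always enough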); conditions: CellTiter-Glo, 72 h, at 10 µM; for differential viability (reversal): stronger effect = higher value
# [7] = 384-well plate pilot, post-Golgi transport modulator project, inhibition of yeast transport mutant growth (AID 636; in the data active = inhibition above about 31%); conditions: absorbance 615 nm, about 18 h, stronger effect = higher value
# [8] = growth suppression of yeast trafficking mutant, preliminary HTS, modulators of trafficking downstream of Golgi apparatus project, 1536-format plate, OD 615 nm (AID 637); conditions: yeast transport mutant growth, absorbance 615 nm, 18 h; stronger effect = higher value
# [9] = H69AR cells + 2 uM doxorubicin, measured here: viability with 2 uM doxorubicin, stronger effect = lower value
# [10] = H69AR cells, compound alone cytotoxicity
# Receptor tyrosine-protein kinase erbB-2 (Homo sapiens), sequence (P04626 whole entry, looked up): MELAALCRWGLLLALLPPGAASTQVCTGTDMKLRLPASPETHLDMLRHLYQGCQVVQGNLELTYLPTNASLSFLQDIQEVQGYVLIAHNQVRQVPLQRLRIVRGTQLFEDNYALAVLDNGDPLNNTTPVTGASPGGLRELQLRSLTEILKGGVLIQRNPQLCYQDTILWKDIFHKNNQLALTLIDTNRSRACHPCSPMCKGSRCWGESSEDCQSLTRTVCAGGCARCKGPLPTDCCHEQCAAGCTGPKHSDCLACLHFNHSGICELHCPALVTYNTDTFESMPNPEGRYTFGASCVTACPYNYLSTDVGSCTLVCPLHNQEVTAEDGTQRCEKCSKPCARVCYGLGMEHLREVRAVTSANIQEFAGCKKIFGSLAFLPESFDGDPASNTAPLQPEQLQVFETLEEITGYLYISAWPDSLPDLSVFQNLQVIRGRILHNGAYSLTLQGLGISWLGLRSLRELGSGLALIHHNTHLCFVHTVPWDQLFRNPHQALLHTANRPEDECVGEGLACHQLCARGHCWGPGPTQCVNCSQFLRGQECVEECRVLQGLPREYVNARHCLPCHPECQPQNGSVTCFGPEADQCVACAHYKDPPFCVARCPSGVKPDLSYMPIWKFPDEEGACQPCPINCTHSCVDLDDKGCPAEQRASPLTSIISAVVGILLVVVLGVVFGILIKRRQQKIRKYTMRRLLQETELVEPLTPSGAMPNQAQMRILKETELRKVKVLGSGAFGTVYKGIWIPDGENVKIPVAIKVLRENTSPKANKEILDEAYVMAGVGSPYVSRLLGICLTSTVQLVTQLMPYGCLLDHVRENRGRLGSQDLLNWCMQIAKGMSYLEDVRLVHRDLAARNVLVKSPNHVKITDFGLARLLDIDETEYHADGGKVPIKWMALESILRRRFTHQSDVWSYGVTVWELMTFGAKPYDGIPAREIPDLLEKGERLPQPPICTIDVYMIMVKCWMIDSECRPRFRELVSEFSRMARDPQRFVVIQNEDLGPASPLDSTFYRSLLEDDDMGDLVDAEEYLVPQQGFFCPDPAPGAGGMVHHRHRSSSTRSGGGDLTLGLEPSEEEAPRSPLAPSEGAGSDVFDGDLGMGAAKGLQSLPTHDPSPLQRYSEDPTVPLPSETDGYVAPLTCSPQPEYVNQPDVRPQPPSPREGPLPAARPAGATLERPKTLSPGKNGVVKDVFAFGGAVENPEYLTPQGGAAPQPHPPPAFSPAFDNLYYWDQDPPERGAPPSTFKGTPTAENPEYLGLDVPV
SMILES,viability [1] [%],Her2 level [2],viability [3],viability [4],viability [5],differential viability (reversal) ([6]; H69AR cells + 2 uM doxorubicin),"viability [6, 9] [%]","viability [6, 10] [%]",inhibition [7],inhibition [8]
Cc1ccc2occ(CN3CCN(c4ccccc4)CC3)c(=O)c2c1,104,104% (inactive),104% (inactive),89% (inactive),87.5% (inactive),-6.67% (inactive),94.2,87.5,-1.04% (inactive),-3.77% (inactive)
COC(=O)CN(c1ccc(F)cc1)S(=O)(=O)c1ccccc1,91.5,109% (inactive),91.5% (inactive),122% (inactive),92.1% (inactive),-0.7% (inactive),92.8,92.1,0.13% (inactive),-3.93% (inactive)
CCC(C(=O)Nc1ccccc1C(=O)N1CCCC1)N1C(=O)c2ccccc2C1=O (stereo not given),96.5,88% (inactive),96.5% (inactive),78.3% (inactive),102% (inactive),5.91% (inactive),95.8,102,-3.29% (inactive),-4.83% (inactive)
CCC(C)OC(=O)c1[nH]c2c(c1C)C(=O)CC(c1ccc(N(C)C)cc1)C2 (stereo not given),88.5,73% (inactive),88.5% (inactive),57.9% (inactive),27.6% (active),-47.7% (inactive),75.3,27.6,-2.93% (inactive),24.8% (inactive)
O=C(CCn1c(=O)oc2ccccc21)NCCN1CCc2ccccc2C1,77,79% (inactive),77% (inactive),95.2% (inactive),94.4% (inactive),16% (inactive),78.4,94.4,-2.24% (inactive),3.02% (inactive)
O=C(C1CCCO1)N1CCN(C(c2ccccc2)c2ccccc2)CC1 (stereo not given),98.5,94% (inactive),98.5% (inactive),89.1% (inactive),96% (inactive),6.47% (inactive),89.5,96,-0.91% (inactive),2.62% (inactive)
O=C(CN(c1ccccc1)S(=O)(=O)c1ccccc1)N1CCN(Cc2ccc3c(c2)OCO3)CC1,104,73% (inactive),104% (inactive),92.7% (inactive),96.9% (inactive),5.03% (inactive),91.8,96.9,-6% (inactive),0.32% (inactive)
COc1cc(/C=N/n2c(C)nnc2C)cc(OC)c1OC,104,95% (inactive),104% (inactive),105% (inactive),103% (inactive),19.3% (inactive),83.6,103,-0.53% (inactive),5.74% (inactive)
OC(CN1CCCCC1)Cn1c(C(F)(F)F)nc2ccccc21 (stereo not given),85.5,103% (inactive),85.5% (inactive),105% (inactive),83.4% (inactive),-3.04% (inactive),86.4,83.4,0% (inactive),3.5% (inactive)
COc1ccccc1-c1nnc(SCC(=O)N2CC(C)CC(C)C2)o1 (stereo not given),80.5,81.5% (inactive),80.5% (inactive),77.4% (inactive),78.1% (inactive),-5.03% (inactive),83.2,78.1,-5% (inactive),-5% (inactive)
Cn1c2c(c(=O)[nH]c1=O)C(NC(=O)c1ccco1)(C(F)(F)F)C(=O)N2 (stereo not given),112,118% (inactive),112% (inactive),93.3% (inactive),96.5% (inactive),4.25% (inactive),92.3,96.5,-1.45% (inactive),0.66% (inactive)
O=C(OCc1cccs1)c1ccccc1NS(=O)(=O)c1ccc2c(c1)OCCO2,91.5,94% (inactive),91.5% (inactive),121% (inactive),102% (inactive),15.6% (inactive),86.7,102,-3.95% (inactive),5.74% (inactive)
Clc1ccc(-c2nnc3sc(-c4ccc(Br)o4)nn23)cc1,128,94.5% (inactive),128% (inactive),86% (inactive),104% (inactive),10.5% (inactive),93.5,104,-5.07% (inactive),5.87% (inactive)
COc1cc(C2C(C#N)=C(C)NC3=C2C(=O)CC(C)(C)C3)ccc1O (stereo not given),100,84% (inactive),100% (inactive),94.7% (inactive),101% (inactive),3.54% (inactive),97.1,101,-6.13% (inactive),-7.46% (inactive)
Cc1occc1C(=O)Nc1cccc2ccccc12,86,75.5% (inactive),86% (inactive),62.9% (inactive),73.2% (inactive),-12.8% (inactive),86.1,73.2,-1.84% (inactive),1.77% (inactive)
CC(C)Oc1cccc(-c2cc(C(=O)N3CCN(S(C)(=O)=O)CC3)c3ccccc3n2)c1,90.5,94% (inactive),90.5% (inactive),64% (inactive),65.7% (inactive),-9.72% (inactive),75.4,65.7,-1.84% (inactive),-6.03% (inactive)
COc1ccc(CCNS(=O)(=O)c2ccc3c(c2)CCN3C(=O)CCC(=O)O)cc1OC,104,89% (inactive),104% (inactive),88.6% (inactive),94.1% (inactive),4.3% (inactive),89.8,94.1,-2.37% (inactive),-4.91% (inactive)
CC(C)C(c1nnnn1C1CCCC1)N1CCN(C(=O)c2ccco2)CC1 (stereo not given),114,96% (inactive),114% (inactive),82.1% (inactive),88.8% (inactive),15.8% (inactive),72.9,88.8,-1.82% (inactive),-11.8% (inactive)
CCSc1nc2ccccc2n1CCC(=O)O,99,91.5% (inactive),99% (inactive),101% (inactive),109% (inactive),15.9% (inactive),93.4,109,-5.21% (inactive),1.11% (inactive)
COCc1nnc(NS(=O)(=O)c2ccc(Br)cc2)s1,99.5,92% (inactive),99.5% (inactive),108% (inactive),91.3% (inactive),-4.46% (inactive),95.8,91.3,-5.2% (inactive),-1.75% (inactive)
C/C(CC(O)(/C=N/O)c1ccccc1)=N\O (stereo not given),86,91.5% (inactive),86% (inactive),107% (inactive),94% (inactive),2.94% (inactive),91.1,94,-0.26% (inactive),3.77% (inactive)
COC(=O)C1=CN(C)C=C(C(=O)OC)C1c1ccc(O)c(OC)c1,96.5,98% (inactive),96.5% (inactive),88.1% (inactive),100% (inactive),6.83% (inactive),93.4,100,-3.16% (inactive),4% (inactive)
CCN1CCN(c2nc(-c3cccnc3)nc3ccccc23)CC1,89,94.5% (inactive),89% (inactive),101% (inactive),88.6% (inactive),-2.89% (inactive),91.5,88.6,-3.16% (inactive),-0.63% (inactive)
Cn1c(=O)cc(OCC(=O)NCCCN2CCN(Cc3ccccc3)CC2)c2ccccc21,90.5,104% (inactive),90.5% (inactive),81.3% (inactive),103% (inactive),17.9% (inactive),84.8,103,-0.93% (inactive),-7.87% (inactive)
Cc1[nH]n(C(N)=S)c(=O)c1C(c1ccccc1)C(C#N)C#N (stereo not given),96.5,152% (inactive),96.5% (inactive),70.8% (inactive),91.6% (inactive),-0.72% (inactive),92.4,91.6,3.46% (inactive),20.2% (inactive)
CC1(C)OC(=O)N(c2cccnc2)C1(C)O (stereo not given),117,83% (inactive),117% (inactive),100% (inactive),91.5% (inactive),11.6% (inactive),80,91.5,-5.6% (inactive),3.02% (inactive)
CC(C)(C)c1ccc(-c2nnc(SCCC#N)n2C2CCCC2)cc1,73.5,98.5% (inactive),73.5% (inactive),65.7% (inactive),78.8% (inactive),18.4% (inactive),60.5,78.8,-4.32% (inactive),-4.1% (inactive)
COc1ccc(CCNC(=O)CN(c2ccccc2OC)S(C)(=O)=O)cc1,112,99.5% (inactive),112% (inactive),93.5% (inactive),99.9% (inactive),15.6% (inactive),84.3,99.9,-2.08% (inactive),-1.48% (inactive)
